Experimental findings from ChEMBL document CHEMBL3232791, “Synthesis and antibacterial evaluation of amino acid-antibiotic conjugates” (2014) are described below.

Structures are written as SMILES.

Type in all cases: functional
The test system of test [1] is Pseudomonas aeruginosa. Briefly: Antibacterial activity against Pseudomonas aeruginosa PAO1 assessed as growth inhibition at 40 ug/ml after 16 hrs by spectrophotometric analysis. The following applies: PAO1, 16 h, read-out: GI. The method, boiled down:
(§1)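 Growth inhibition read as OD600 on 300 µL culture samples, with untreated control cultures taken as maximum growth. Percent inhibition = (OD600 control − OD600 treated) × 100 / OD600 control. Parent antibiotics and their conjugates were run in parallel at three concentrations per compound, in biological duplicate.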

Test [2] has as its system Staphylococcus aureus. Kind of test: Antibacterial activity against Staphylococcus aureus RN4220 assessed as growth inhibition at 30 ug/ml after 16 hrs by spectrophotometric analysis. As to conditions: RN4220, 16 h, read-out: GI. In outline: as §1
Test [3] concerns Bacillus subtilis. Kind of test: Antibacterial activity against Bacillus subtilis 168 assessed as growth inhibition at 5 ug/ml after 16 hrs by spectrophotometric analysis. As to conditions: subsp. subtilis str. 168, 16 h, read-out: GI. The method, boiled down:
as §1

Test [4] relates to Escherichia coli. Briefly: Antibacterial activity against Escherichia coli DH5alpha assessed as growth inhibition at 3 ug/ml after 16 hrs by spectrophotometric method. As to conditions: DH5[alpha], read-out: GI. In outline: as §1
Test [5] has as its system Escherichia coli. Kind of test: Antibacterial activity against Escherichia coli DH5alpha assessed as growth inhibition at 0.75 ug/ml after 16 hrs by spectrophotometric method. As to conditions: DH5[alpha], read-out: GI. In outline: as §1
The subject of test [6] is Staphylococcus aureus. Kind of test: Antibacterial activity against Staphylococcus aureus RN4220 assessed as growth inhibition at 15 ug/ml after 16 hrs by spectrophotometric analysis. The following applies: RN4220, 16 h, read-out: GI. In outline:
as §1

For test [7], the system named is Bacillus subtilis. Kind of test: Antibacterial activity against Bacillus subtilis 168 assessed as growth inhibition at 20 ug/ml after 16 hrs by spectrophotometric analysis. As to conditions: subsp. subtilis str. 168, 16 h, read-out: GI. In outline: as §1
Test [8] relates to Staphylococcus aureus. Kind of test: Antibacterial activity against Staphylococcus aureus RN4220 assessed as growth inhibition at 60 ug/ml after 16 hrs by spectrophotometric analysis. The following applies: RN4220, 16 h, read-out: GI. The method, boiled down:
as §1

For test [9], the system named is Escherichia coli. Kind of test: Antibacterial activity against Escherichia coli DH5alpha assessed as growth inhibition at 1.5 ug/ml after 16 hrs by spectrophotometric method. As to conditions: DH5[alpha], read-out: GI. The method, boiled down:
as §1

Test [10] deals with Pseudomonas aeruginosa. Briefly: Antibacterial activity against Pseudomonas aeruginosa PAO1 assessed as growth inhibition at 20 ug/ml after 16 hrs by spectrophotometric analysis. The following applies: PAO1, 16 h, read-out: GI. The method, boiled down: as §1
Test [11] has as its system Pseudomonas aeruginosa. Kind of test: Antibacterial activity against Pseudomonas aeruginosa PAO1 assessed as growth inhibition at 10 ug/ml after 16 hrs by spectrophotometric analysis. The following applies: PAO1, 16 h, read-out: GI. The method, boiled down: as §1
Test [12] has as its system Bacillus subtilis. Briefly: Antibacterial activity against Bacillus subtilis 168 assessed as growth inhibition at 10 ug/ml after 16 hrs by spectrophotometric analysis. As to conditions: subsp. subtilis str. 168, 16 h, read-out: GI. The method, boiled down:
as §1

For test [13], the system named is Staphylococcus aureus. Briefly: Antibacterial activity against Staphylococcus aureus RN4220 assessed as growth inhibition at 200 ug/ml after 16 hrs by spectrophotometric analysis. The following applies: RN4220, 16 h, read-out: GI. The method, boiled down: as §1
In test [14] the test system is Escherichia coli. Briefly: Antibacterial activity against Escherichia coli DH5alpha assessed as growth inhibition at 2.5 ug/ml after 16 hrs by spectrophotometric method. As to conditions: DH5[alpha], read-out: GI. The method, boiled down:
as §1

In test [15] the test system is Escherichia coli. Kind of test: Antibacterial activity against Escherichia coli DH5alpha assessed as growth inhibition at 10 ug/ml after 16 hrs by spectrophotometric method. As to conditions: DH5[alpha], read-out: GI. The method, boiled down: as §1
The test system of test [16] is Staphylococcus aureus. Kind of test: Antibacterial activity against Staphylococcus aureus RN4220 assessed as growth inhibition at 100 ug/ml after 16 hrs by spectrophotometric analysis. As to conditions: RN4220, 16 h, read-out: GI. The method, boiled down: as §1
For test [17], the system named is Bacillus subtilis. Kind of test: Antibacterial activity against Bacillus subtilis 168 assessed as growth inhibition at 40 ug/ml after 16 hrs by spectrophotometric analysis. The following applies: subsp. subtilis str. 168, 16 h, read-out: GI. The method, boiled down:
as §1

The test system of test [18] is Staphylococcus aureus. Briefly: Antibacterial activity against Staphylococcus aureus RN4220 assessed as growth inhibition at 50 ug/ml after 16 hrs by spectrophotometric analysis. As to conditions: RN4220, 16 h, read-out: GI. The method, boiled down:
as §1

In test [19] the test system is Escherichia coli. Kind of test: Antibacterial activity against Escherichia coli DH5alpha assessed as growth inhibition at 5 ug/ml after 16 hrs by spectrophotometric method. As to conditions: DH5[alpha], read-out: GI. The method, boiled down: as §1
In test [20] the test system is Escherichia coli. Briefly: Antibacterial activity against Escherichia coli DH5alpha assessed as growth inhibition at 75 ug/ml after 16 hrs by spectrophotometric method. As to conditions: DH5[alpha], read-out: GI. In outline:
as §1

Test [21] relates to Escherichia coli. Briefly: Antibacterial activity against Escherichia coli DH5alpha assessed as growth inhibition at 50 ug/ml after 16 hrs by spectrophotometric method. The following applies: DH5[alpha], read-out: GI. In outline: as §1
Test [22] has as its system Staphylococcus aureus. Briefly: Antibacterial activity against Staphylococcus aureus RN4220 assessed as growth inhibition at 150 ug/ml after 16 hrs by spectrophotometric analysis. The following applies: RN4220, 16 h, read-out: GI. In outline:
as §1

For test [23], the system named is Staphylococcus aureus. Kind of test: Antibacterial activity against Staphylococcus aureus RN4220 assessed as growth inhibition at 75 ug/ml after 16 hrs by spectrophotometric analysis. As to conditions: RN4220, 16 h, read-out: GI. The method, boiled down: as §1
The subject of test [24] is Staphylococcus aureus. Kind of test: Antibacterial activity against Staphylococcus aureus RN4220 assessed as growth inhibition at 300 ug/ml after 16 hrs by spectrophotometric analysis. As to conditions: RN4220, 16 h, read-out: GI. In outline: as §1
The subject of test [25] is Escherichia coli. Kind of test: Antibacterial activity against Escherichia coli DH5alpha assessed as growth inhibition at 100 ug/ml after 16 hrs by spectrophotometric method. As to conditions: DH5[alpha], read-out: GI. In outline: as §1

`CCn1cc(C(=O)O)c(=O)c2cc(F)c(N3CCN(C(=O)[C@H](Cc4ccccc4)NC(=O)OCc4ccccc4)CC3)cc21`: the inhibition of growth at 40 µg/mL in the test with Pseudomonas aeruginosa [1] was 5.69%. Moreover, in the test with Staphylococcus aureus [2], the inhibition of growth at 30 µg/mL is 89.6%. Moreover, the inhibition of growth at 5 µg/mL in the test with Bacillus subtilis [3] came to 49.1%. The inhibition of growth at 3 µg/mL in the test on Escherichia coli [4] was 0.54%. Moreover, in the test on Escherichia coli [5], the inhibition of growth at 0.75 µg/mL is -0.95%. Further, in the test with Staphylococcus aureus [6], the inhibition of growth at 15 µg/mL came out at 12%. For the same compound, the inhibition of growth at 20 µg/mL is 90.1% in the test on Bacillus subtilis [7] and -18.6% in the test on Pseudomonas aeruginosa [10]. The inhibition of growth at 60 µg/mL in the test on Staphylococcus aureus [8] came out at 92.7%. In addition, the inhibition of growth at 1.5 µg/mL in the test with Escherichia coli [9] turned out to be 3.79%. Also, the inhibition of growth at 10 µg/mL was -28% in the test on Pseudomonas aeruginosa [11] and 61.1% in the test on Bacillus subtilis [12].

Take `CCn1cc(C(=O)O)c(=O)c2cc(F)c(N3CCN(C(=O)[C@H](C)NC(=O)OCc4ccccc4)CC3)cc21`: the inhibition of growth at 40 µg/mL in the test with Pseudomonas aeruginosa [1] is 20.5%. The inhibition of growth at 30 µg/mL in the test with Staphylococcus aureus [2] came out at 81.8%. The inhibition of growth at 5 µg/mL in the test on Bacillus subtilis [3] was found to be 92.2%. The inhibition of growth at 3 µg/mL with Escherichia coli [4] was 3.52%. Further, the inhibition of growth at 0.75 µg/mL in the test with Escherichia coli [5] was found to be 0.21%. Besides, the inhibition of growth at 15 µg/mL with Staphylococcus aureus [6] was found to be 74.1%. Also, the inhibition of growth at 20 µg/mL in the test with Bacillus subtilis [7] was 90.5%; in the test on Pseudomonas aeruginosa [10], -14.2%. Further, the inhibition of growth at 60 µg/mL in the test on Staphylococcus aureus [8] worked out at 91%. Further, the inhibition of growth at 1.5 µg/mL in the test with Escherichia coli [9] is -0.24%. For the same compound, the inhibition of growth at 10 µg/mL was -26.8% in the test with Pseudomonas aeruginosa [11] and 91.4% in the test on Bacillus subtilis [12].

As to `CCn1cc(C(=O)O)c(=O)c2cc(F)c(N3CCN(C(=O)CNC(=O)OCc4ccccc4)CC3)cc21`, the inhibition of growth at 40 µg/mL in the test with Pseudomonas aeruginosa [1] was 81.5%. In the test on Staphylococcus aureus [2], the inhibition of growth at 30 µg/mL turned out to be 85.7%. The inhibition of growth at 5 µg/mL in the test on Bacillus subtilis [3] was 91.6%. The inhibition of growth at 3 µg/mL in the test with Escherichia coli [4] worked out at 20.8%. For the same compound, the inhibition of growth at 0.75 µg/mL in the test on Escherichia coli [5] amounted to 5.96%. Moreover, the inhibition of growth at 15 µg/mL in the test on Staphylococcus aureus [6] worked out at 83.6%. Besides, the inhibition of growth at 20 µg/mL in the test on Bacillus subtilis [7] amounted to 89.5%; in the test with Pseudomonas aeruginosa [10], 10.6%. For the same compound, the inhibition of growth at 60 µg/mL in the test on Staphylococcus aureus [8] came to 88.5%. Besides, the inhibition of growth at 1.5 µg/mL in the test on Escherichia coli [9] was 9.75%. Besides, the inhibition of growth at 10 µg/mL in the test on Pseudomonas aeruginosa [11] was -16.2%; with Bacillus subtilis [12] it was 90.2%.

With `CCn1cc(C(=O)O)c(=O)c2cnc(N3CCN(C(=O)CNC(=O)OCc4ccccc4)CC3)nc21`, the inhibition of growth at 200 µg/mL in the test on Staphylococcus aureus [13] turned out to be 57.4%. In the test on Escherichia coli [14], the inhibition of growth at 2.5 µg/mL was -13.4%. In addition, the figures for the inhibition of growth at 10 µg/mL in the test on Escherichia coli [15] and with Bacillus subtilis [12] were -8.93% and 88.2%, respectively. Further, the inhibition of growth at 100 µg/mL in the test on Staphylococcus aureus [16] was 52.2%. Also, in the test with Bacillus subtilis [7], the inhibition of growth at 20 µg/mL was -7.68%. Besides, in the test with Bacillus subtilis [17], the inhibition of growth at 40 µg/mL worked out at 91.7%. Further, in the test on Staphylococcus aureus [18], the inhibition of growth at 50 µg/mL came out at 32.9%. For the same compound, in the test on Escherichia coli [19], the inhibition of growth at 5 µg/mL is -11.1%.

Consider `Cc1ncc([N+](=O)[O-])n1CCOC(=O)[C@H](Cc1ccccc1)NC(=O)OCc1ccccc1`, for which the figures for the inhibition of growth at 75 µg/mL in the test with Escherichia coli [20] and in the test on Staphylococcus aureus [23] were 5.73% and -0.03%, respectively. The inhibition of growth at 50 µg/mL in the test with Escherichia coli [21] was determined as 4.44%. The inhibition of growth at 150 µg/mL with Staphylococcus aureus [22] amounted to 6.66%. In addition, the inhibition of growth at 300 µg/mL in the test on Staphylococcus aureus [24] came out at 20.5%. In the test on Escherichia coli [25], the inhibition of growth at 100 µg/mL was determined as 7.7%.

In the case of `CCn1cc(C(=O)O)c(=O)c2cnc(N3CCN(C(=O)[C@@H](NC(=O)OCc4ccccc4)C(C)C)CC3)nc21`, the inhibition of growth at 200 µg/mL in the test on Staphylococcus aureus [13] came out at 70.6%. For the same compound, the inhibition of growth at 2.5 µg/mL in the test with Escherichia coli [14] was -9.71%. Moreover, the inhibition of growth at 10 µg/mL was found to be 27.2% in the test with Escherichia coli [15] and 4.69% in the test with Bacillus subtilis [12]. Also, in the test on Staphylococcus aureus [16], the inhibition of growth at 100 µg/mL was determined as 60%. In the test with Bacillus subtilis [7], the inhibition of growth at 20 µg/mL stood at 17%. Also, the inhibition of growth at 40 µg/mL in the test on Bacillus subtilis [17] amounted to 78.2%. Besides, the inhibition of growth at 50 µg/mL with Staphylococcus aureus [18] was determined as 45.7%. The inhibition of growth at 5 µg/mL in the test on Escherichia coli [19] is -6.67%.

In the case of `Cc1ncc([N+](=O)[O-])n1CCO` [METRONIDAZOLE], the inhibition of growth at 75 µg/mL in the test on Escherichia coli [20] was 8.2%; in the test with Staphylococcus aureus [23], -14.3%. Further, the inhibition of growth at 50 µg/mL in the test on Escherichia coli [21] is 6.64%. The inhibition of growth at 150 µg/mL in the test with Staphylococcus aureus [22] was -9.9%. Further, the inhibition of growth at 300 µg/mL in the test with Staphylococcus aureus [24] was 16.4%. Moreover, the inhibition of growth at 100 µg/mL with Escherichia coli [25] was determined as 15%.
